We go through three compounds from ChEMBL document CHEMBL2040742, “Predicting and improving the membrane permeability of peptidic small molecules” (J Med Chem, 2012).

Type in all cases: ADME, cell-based, Canis lupus familiaris
Settings in all cases: dog

Data set [1] deals with MDCK. In words: Apparent permeability from apical to basal side of MDCK cells expressing MDR1 at 2 uM by LC-MS/MS analysis. In short, it runs like this:
(§1)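 MDR1-MDCK monolayers grown on PET inserts (seeded 2 × 10⁵ cells/cm², 4-6 days to confluence). Compound diluted from 10 mM stock into HBSS pH 7.4 to 2 μM, dosed apically or basolaterally. Analyte quantified by LC-MS/MS as analyte/IS peak area ratio. Papp from 0.084 cm² monolayer area and initial donor concentration. Triplicate, reported as means.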

Data set [2] concerns MDCK. In words: Apparent permeability from basal to apical side of MDCK cells expressing MDR1 at 2 uM by LC-MS/MS analysis. The method in brief: as §1
Data set [3] relates to MDCK. In words: Efflux ratio of apparent permeability from basal to apical side to apical to basal side of MDCK cells expressing MDR1 at 2 uM by LC-MS/MS analysis.

SMILES strings stand for the structures.

For orientation: Papp means the rate of passage across a membrane or cell layer, normalised by area and donor concentration.

In the case of `N#CCNC(=O)[C@H](Cc1c[nH]cn1)NC(=O)OCc1ccccc1`, the Papp in the data set on MDCK [1] is 5.1 nm/s; in the data set on MDCK [2] it was 29.4 nm/s. Further, in the data set with MDCK [3], the Ratio turned out to be 5.8.

With `NC(=O)[C@H](Cc1ccccc1)NC(=O)OCc1ccccc1`, the Papp in the data set on MDCK [1] is 246 nm/s; in the data set with MDCK [2], 211 nm/s. Besides, in the data set on MDCK [3], the Ratio came out at 0.86.

In the case of `NC(=O)[C@H](Cc1ccncc1)NC(=O)OCc1ccccc1`, the Papp with MDCK [1] was determined as 43.1 nm/s; in the data set with MDCK [2], 134 nm/s. Moreover, in the data set with MDCK [3], the Ratio was 3.1.
